Target: Indolethylamine N-methyltransferase (Oryctolagus cuniculus, UniProt O97972)
Assay: Inhibition of New Zealand white rabbit lung INMT using N-methyltryptamine as substrate after 60 to 90 mins by liquid scintillation counting in presence of S-methyl-[14C]adenosylmethionine
Method in brief: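 Enzyme from male rabbit lung: homogenate in 0.15 M KCl with 10^-4 M DTT and EDTA, 50 000 g supernatant, 40-60% ammonium sulfate fraction dialysed (some runs further Sephadex G-150 purified). Incubation in potassium phosphate pH 7.9 with N-methyltryptamine and S-[methyl-14C]adenosylmethionine, test compound in water or 5% DMSO, 37 °C. Stopped with borate pH 10; 14C-DMT extracted into isoamyl alcohol.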

Sequence of Indolethylamine N-methyltransferase (O97972 whole entry): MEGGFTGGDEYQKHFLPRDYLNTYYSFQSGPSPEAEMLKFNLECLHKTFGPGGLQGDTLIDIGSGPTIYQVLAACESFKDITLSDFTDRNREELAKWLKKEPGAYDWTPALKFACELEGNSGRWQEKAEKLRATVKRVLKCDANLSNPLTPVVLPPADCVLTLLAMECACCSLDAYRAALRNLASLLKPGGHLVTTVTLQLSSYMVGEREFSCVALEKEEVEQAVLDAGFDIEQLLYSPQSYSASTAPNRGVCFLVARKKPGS

Work on `C1CN=C2CCCN2C1` yielded an IC50 of 38.7 µM.

— BindingDB's records for doi:10.1021/jm00189a004 (1979)
